Assay results: ChEMBL document CHEMBL2321859, “Cytotoxic betulin-derived hydroxypropargylamines trigger apoptosis” (Bioorg Med Chem, 2013)
Values after ≈ are worked out from the molar mass of the structure shown. Active and inactive are the calls of the source. The calls are words filed in the database; no cut-off is given here.

Columns and labels:
SW-1736 = assay: Cytotoxicity against human SW1736 cells assessed as cell viability after 96 hrs by SRB assay; assay type: functional, cell-based
[1] = Cytotoxicity against human 518A2 cells assessed as cell viability after 96 hrs by SRB assay; assay type: functional, cell-based
8505C = assay: Cytotoxicity against human 8505C cells assessed as cell viability after 96 hrs by SRB assay; assay type: functional, cell-based
A549 [2] = assay: Cytotoxicity against human A549 cells assessed as cell viability after 96 hrs by SRB assay; assay type: functional, cell-based
DLD-1 = assay: Cytotoxicity against human DLD1 cells assessed as cell viability after 96 hrs by SRB assay; assay type: functional, cell-based
[3] = Solubility of the compound in water/DMSO mixture; assay type: physicochemical
Procedure, shortened: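 Solubility was measured in water/DMSO (95:5, v/v) by HPLC with UV/vis detection.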

[4] = Cytotoxicity against human A253 cells assessed as cell viability after 96 hrs by SRB assay; assay type: functional, cell-based
MCF7 = assay: Cytotoxicity against human MCF7 cells assessed as cell viability after 96 hrs by SRB assay; assay type: functional, cell-based
[5] = Cytotoxicity against human Lipo cells assessed as cell viability after 96 hrs by SRB assay; assay type: functional, cell-based
A2780 = assay: Cytotoxicity against human A2780 cells assessed as cell viability after 96 hrs by SRB assay; assay type: functional, cell-based
NIH3T3 = assay: Cytotoxicity against mouse NIH/3T3 cells assessed as cell viability after 96 hrs by SRB assay; assay type: cell-based; details: NIH3T3, 96 h
A549 [6] = assay: Induction of apoptosis in human A549 cells assessed as membrane blebbing by acridine orange/propidium iodide staining; assay type: functional, cell-based
A549 [7] = assay: Induction of apoptosis in human A549 cells assessed as DNA fragmentation by DNA laddering assay; assay type: functional, cell-based
Procedure, shortened: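 DNA fragmentation was checked by DNA laddering in treated human cancer cells, as an indicator of apoptotic cell death.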

A549 [8] = assay: Induction of apoptosis in human A549 cells assessed as early apoptotic cells at 10 uM after 6 hrs by annexin V/propidium iodide staining-based FACS flow cytometric analysis relative to control; assay type: functional
Procedure, shortened: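 A549 cells incubated 6 h with compound, then analysed by FACS annexin V/propidium iodide assay. Phosphatidylserine translocation to the outer membrane was taken as the early-apoptosis marker. Cells were scored as percentage dying by necrosis versus programmed cell death. Betulinic acid and maslinic acid were the reference standards.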

A549 [9] = assay: Induction of apoptosis in human A549 cells assessed as chromatin condensation by acridine orange/propidium iodide staining; assay type: functional, cell-based
A549 [10] = assay: Induction of apoptosis in human A549 cells assessed as cell shrinking by acridine orange/propidium iodide staining; assay type: functional, cell-based
A549 [11] = assay: Cell cycle arrest in human A549 cells assessed as accumulation at G2/M phase by acridine orange/propidium iodide staining; assay type: functional, cell-based
[12] = water/DMSO mixture, read-out: solubility

SMILES	IC50 (SW-1736; Homo sapiens, SW-1736, 96 h) [µM]	IC50 ([1]; Homo sapiens, 518A2, 96 h) [µM]	IC50 (8505C; Homo sapiens, 8505C, 96 h) [µM]	IC50 (A549 [2]; Homo sapiens, A549, 96 h) [µM]	IC50 (DLD-1; Homo sapiens, DLD-1, 96 h) [µM]	IC50 ([4]; Homo sapiens, A253, 96 h) [µM]	IC50 (MCF7; Homo sapiens, MCF7, 96 h) [µM]	IC50 ([5]; Homo sapiens, Lipo, 96 h) [µM]	IC50 (A2780; Homo sapiens, A2780, 96 h) [µM]	IC50 (NIH3T3) [µM]	also measured
C=C(C)[C@@H]1CC[C@]2([C@H](O)C#CCN3CCNCC3)CC[C@]3(C)[C@H](CC[C@@H]4[C@@]5(C)CC[C@H](OC(C)=O)C(C)(C)[C@@H]5CC[C@]43C)[C@@H]12.Cl	7.7	5	6.9	6.5	5.2	4.6	2.5	2.7	2.7	4	solubility [3, 12]: 178 µg/mL
C=CCN(CC#C[C@@H](O)[C@]12CC[C@@H](C(=C)C)[C@@H]1[C@H]1CC[C@@H]3[C@@]4(C)CC[C@H](OC(C)=O)C(C)(C)[C@@H]4CC[C@@]3(C)[C@]1(C)CC2)CC=C [listing 1 of 2 here]				> 60				21.8		> 60	IC50 (SW-1736; sw-1736): 30.2 µM; IC50 ([1]; 518a2): 52 µM; IC50 (8505C; 8505c): 47.9 µM; IC50 (DLD-1; dld-1): 44.2 µM; IC50 ([4]; a253): 32.8 µM; IC50 (MCF7; mcf7): 15.7 µM; IC50 (A2780; a2780): 12.4 µM
C=C(C)[C@@H]1CC[C@]2([C@H](O)C#CCN3CCSCC3)CC[C@]3(C)[C@H](CC[C@@H]4[C@@]5(C)CC[C@H](OC(C)=O)C(C)(C)[C@@H]5CC[C@]43C)[C@@H]12	3.7	9.3	2	16.3	19	7.5	3.8	3.5	4.3	8.8	
C=C(C)[C@@H]1CC[C@]2([C@H](O)C#CCN(CCC)CCC)CC[C@]3(C)[C@H](CC[C@@H]4[C@@]5(C)CC[C@H](OC(C)=O)C(C)(C)[C@@H]5CC[C@]43C)[C@@H]12	7.5	21	28	25.9	20.7	15.2	16.5	24.2	12	> 30	
C=C(C)[C@@H]1CC[C@]2(C(=O)O)CC[C@]3(C)[C@H](CC[C@@H]4[C@@]5(C)CC[C@H](O)C(C)(C)[C@@H]5CC[C@]43C)[C@@H]12 [BETULINIC ACID]								9.7	11	10	solubility ([3]; buffer): 166 µg/mL (≈ 363 µM)
C=C(C)[C@@H]1CC[C@]2([C@H](O)C#CCN(C3CCCCC3)C3CCCCC3)CC[C@]3(C)[C@H](CC[C@@H]4[C@@]5(C)CC[C@H](OC(C)=O)C(C)(C)[C@@H]5CC[C@]43C)[C@@H]12.Cl	> 30	> 30	> 30	> 30	> 30	> 30	> 30	> 30	> 30	> 30	solubility [3, 12]: 100 µg/mL
C=C(C)[C@@H]1CC[C@]2([C@H](O)C#CCN(C)C)CC[C@]3(C)[C@H](CC[C@@H]4[C@@]5(C)CC[C@H](OC(C)=O)C(C)(C)[C@@H]5CC[C@]43C)[C@@H]12.Cl	6.5	7.2	6.7	11.1	12.9	6.4	3.7	8.6	4.9	5.8	solubility [3, 12]: 312 µg/mL
C=C(C)[C@@H]1CC[C@]2([C@H](O)C#CCN3CCCCCC3)CC[C@]3(C)[C@H](CC[C@@H]4[C@@]5(C)CC[C@H](OC(C)=O)C(C)(C)[C@@H]5CC[C@]43C)[C@@H]12	32.3	22.4	32.3	47	40.8	20.1	13.5	> 30	14.4	17	
C=C(C)[C@@H]1CC[C@]2([C@H](O)C#CCN(C(C)C)C(C)C)CC[C@]3(C)[C@H](CC[C@@H]4[C@@]5(C)CC[C@H](O)C(C)(C)[C@@H]5CC[C@]43C)[C@@H]12	4	6.4	5.8	8.3	9.1	8.2	8.2	10.3	5.4	6.2	
C=C(C)[C@@H]1CC[C@]2([C@H](O)C#CCN3CCCC3)CC[C@]3(C)[C@H](CC[C@@H]4[C@@]5(C)CCC(=O)C(C)(C)[C@@H]5CC[C@]43C)[C@@H]12	6	5.6	3.4	3.5	2.6	3.4	3.1	5.6	3.6	6.4	solubility [3, 12]: 182 µg/mL (≈ 332 µM)
C=C(C)[C@@H]1CC[C@]2([C@@H](O)C#CCN(Cc3ccccc3)Cc3ccccc3)CC[C@]3(C)[C@H](CC[C@@H]4[C@@]5(C)CC[C@H](OC(C)=O)C(C)(C)[C@@H]5CC[C@]43C)[C@@H]12	> 70	> 30	> 30	> 70	> 70	> 70	27.2	> 70	> 70	> 70	
C#C[C@H](O)[C@]12CC[C@@H](C(=C)C)[C@@H]1[C@H]1CC[C@@H]3[C@@]4(C)CC[C@H](OC(C)=O)C(C)(C)[C@@H]4CC[C@@]3(C)[C@]1(C)CC2	23	32.5	22.9	42.2	> 30	16.5	20.5	28.9	9.3	32.3	
C=C(C)[C@@H]1CC[C@]2([C@@H](O)C#CCN3CCCC3)CC[C@]3(C)[C@H](CC[C@@H]4[C@@]5(C)CC[C@H](OC(C)=O)C(C)(C)[C@@H]5CC[C@]43C)[C@@H]12	20	12.1	11.1	12	18.8	10.4	7.7	11.6	8.3	14.5	
C#C[C@H](O)[C@]12CC[C@@H](C(=C)C)[C@@H]1[C@H]1CC[C@@H]3[C@@]4(C)CCC(=O)C(C)(C)[C@@H]4CC[C@@]3(C)[C@]1(C)CC2	18.4	22.4	16.7	21.2	19	13.4	17.1	21.7	9.8	> 35	
C=C(C)[C@@H]1CC[C@]2([C@@H](O)C#CCN(CCC)CCC)CC[C@]3(C)[C@H](CC[C@@H]4[C@@]5(C)CC[C@H](OC(C)=O)C(C)(C)[C@@H]5CC[C@]43C)[C@@H]12.CI	3.2	4.6	4.1	4.5	4.8	3.5	3.2	4.3	2.3	6.8	Activity (A549 [6]): Active; Activity (A549 [7]): Active; Activity (A549 [8]): >90%; Activity (A549 [9]): Active; Activity (A549 [10]): Active; Activity (A549 [11]): Active
C=C(C)[C@@H]1CC[C@]2([C@@H](O)CCCN(C(C)C)C(C)C)CC[C@]3(C)[C@H](CC[C@@H]4[C@@]5(C)CC[C@H](O)C(C)(C)[C@@H]5CC[C@]43C)[C@@H]12	1.7	2.1	2.3	2.2	2.3	1.8	0.7	2.3	1.6	1.7	Activity (A549 [6]): Active; Activity (A549 [7]): Active; Activity (A549 [8]): >90%; Activity (A549 [9]): Active; Activity (A549 [10]): Active; Activity (A549 [11]): Active
C#C[C@H](O)[C@]12CC[C@@H](C(=C)C)[C@@H]1[C@H]1CC[C@@H]3[C@@]4(C)CC[C@H](O)C(C)(C)[C@@H]4CC[C@@]3(C)[C@]1(C)CC2	13	15.1	16.1	20.4	21.9	14.1	11.9	12.9	9.7	10.5	
C=CCN(CC#C[C@@H](O)[C@]12CC[C@@H](C(=C)C)[C@@H]1[C@H]1CC[C@@H]3[C@@]4(C)CC[C@H](OC(C)=O)C(C)(C)[C@@H]4CC[C@@]3(C)[C@]1(C)CC2)CC=C [listing 2 of 2 here]	48	> 60	> 60		57.6	43.1	31.1		18.2		IC50 (A549 [2]; a549): > 30 µM; IC50 ([5]; lipo): 17 µM
